Published values gathered from unrelated publications.
Lines come from different studies, so protocols differ.
Target: Ephrin type-A receptor 8 (EPHA8, Homo sapiens, UniProt P29322)
One construct used (P29322 28-1005): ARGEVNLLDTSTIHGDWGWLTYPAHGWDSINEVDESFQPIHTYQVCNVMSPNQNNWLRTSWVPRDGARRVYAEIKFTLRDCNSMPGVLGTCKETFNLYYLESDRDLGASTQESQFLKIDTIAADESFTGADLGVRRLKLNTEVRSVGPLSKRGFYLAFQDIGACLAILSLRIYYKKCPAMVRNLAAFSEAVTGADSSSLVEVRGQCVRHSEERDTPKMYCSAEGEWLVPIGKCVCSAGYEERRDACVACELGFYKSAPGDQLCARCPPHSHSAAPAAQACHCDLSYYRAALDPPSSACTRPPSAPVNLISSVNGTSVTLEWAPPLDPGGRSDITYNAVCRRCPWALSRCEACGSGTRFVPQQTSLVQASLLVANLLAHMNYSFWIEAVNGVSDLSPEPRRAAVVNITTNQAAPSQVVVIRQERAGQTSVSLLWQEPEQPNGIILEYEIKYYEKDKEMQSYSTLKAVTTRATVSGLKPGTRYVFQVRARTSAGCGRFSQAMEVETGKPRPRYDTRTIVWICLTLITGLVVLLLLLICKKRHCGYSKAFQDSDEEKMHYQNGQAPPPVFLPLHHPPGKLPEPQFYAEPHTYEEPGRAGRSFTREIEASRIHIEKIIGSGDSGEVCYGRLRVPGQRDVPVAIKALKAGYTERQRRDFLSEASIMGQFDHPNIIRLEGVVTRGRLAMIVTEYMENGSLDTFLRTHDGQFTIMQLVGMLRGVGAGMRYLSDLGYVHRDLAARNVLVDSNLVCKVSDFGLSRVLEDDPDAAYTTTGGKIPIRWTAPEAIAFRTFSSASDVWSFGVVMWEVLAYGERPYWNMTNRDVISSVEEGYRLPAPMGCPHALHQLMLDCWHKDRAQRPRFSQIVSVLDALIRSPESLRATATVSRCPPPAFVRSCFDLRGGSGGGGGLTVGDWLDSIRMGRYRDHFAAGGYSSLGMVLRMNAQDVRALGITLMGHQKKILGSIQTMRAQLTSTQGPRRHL

| Structure (SMILES) | observed | mode | method | concentration | quantity | value |
| --- | --- | --- | --- | --- | --- | --- |
| N#CC1(c2ccccn2)CCN(Cc2cc(C(=O)O)c(=O)n3ccccc23)CC1 | cell-free assay |  | competition with immobilised ligand | 1 µM | remaining binding | 100% |
| COc1ncccc1-c1cnn2ccc(N3CCN(C(=O)OC(C)C)CC3)nc12 | binding |  | competition with immobilised ligand | 1 µM | remaining binding | 100% |
| COc1cc(Cl)c(C(=O)N[C@@H](CN[C@H]2CC[C@@H](N)CC2)Cc2ccc(C#N)cc2)cc1-c1ccc(CN[C@H](C)c2ccc(C)cc2)o1 | enzyme activity | inhibitor |  | 1 µM | remaining activity | 107% |
| Cn1cncc1[C@](O)(COc1ccc(C#N)cc1-c1ccc(OC(F)(F)F)cc1)c1ccc(C#N)cc1 | cell-free assay |  | competition with immobilised ligand | 1 µM | remaining binding | 72% |
| CC(C)(C)c1cc(C=C(C#N)C#N)cc(Br)c1O | enzyme activity | inhibitor |  | 0.5 µM | remaining activity | 100% |
| Cn1cc(-c2cc(F)cc(N3CCn4c(cc5c4CCCC5)C3=O)c2CO)cc(Nc2ccc(N3CCN(C4COC4)CC3)cn2)c1=O | enzyme activity | inhibitor |  | 0.1 µM | inhibition | 8% |
| O=c1[nH]c2ccccc2n1C1CCN(Cc2ccc(-c3[nH]c4cc5ncnc5cc4nc3-c3ccccc3)cc2)CC1 | cell-free assay |  |  | 0.5 µM | remaining signal | 106% |
| Nc1ncc(-c2nc(N3CCOCC3)nc(N3CCOCC3)n2)c(C(F)F)n1 | cell-free assay |  | competition with immobilised ligand | 10 µM | remaining binding | 100% |
| COc1cc(Nc2ncc(F)c(Nc3ccc4c(n3)NC(=O)C(C)(C)O4)n2)cc(OC)c1OC | binding |  | competition with immobilised ligand | 10 µM | inhibition | 58% |
| Cc1nn(C)cc1-c1nc2c(N3CCN(Cc4ccc(Cl)cc4)CC3)c(Cl)cnc2[nH]1 | binding |  | competition with immobilised ligand | 1 µM | remaining binding | 100% |
| Cn1cc(-c2cccc(N3CCc4c(sc5c4CC(C)(C)C5)C3=O)c2CO)cc(Nc2ccncn2)c1=O | enzyme activity | inhibitor |  | 1 µM | inhibition | 1% |
